Results: ChEMBL document CHEMBL1133087, “Radioiodinated N-(2-diethylaminoethyl)benzamide derivatives with high melanoma uptake: structure-affinity relationships, metabolic fate, and intracellular localization” (J Med Chem, 2000)

Legend:
B16 [1] = experiment: Binding of radioiodinated compound in B16 cells as a function of specific activity for blood at 1 hr after injecting at 1.5(umol/mouse).; type: functional
Method in brief: (§1)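 C57Bl/6 mice carried subcutaneous B16 melanoma. Melanoma and blood radioactivity were measured by γ-counting at 1 or 6 h and expressed as % ID/g (mean, n = 3).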

B16 [2] = experiment: Binding of radioiodinated compound in B16 cells as a function of specific activity for blood at 1 hr after injecting at 1.5*10e-3 (uMol/mouse).; type: functional; method in brief: as §1
B16 [3] = experiment: Binding of radioiodinated compound in B16 cells as a function of specific activity for blood at 1 hr after injecting at 1.8*10e-6 (uMol/mouse).; type: functional; method in brief: as §1
B16 [4] = experiment: Binding of radioiodinated compound in B16 cells as a function of specific activity for blood at 6 hr after injecting at 1.5(umol/mouse).; type: functional; method in brief: as §1
B16 [5] = experiment: Binding of radioiodinated compound in B16 cells as a function of specific activity for blood at 6 hr after injecting at 1.5*10e-3 (uMol/mouse); type: functional; method in brief: as §1
B16 [6] = experiment: Binding of radioiodinated compound in B16 cells as a function of specific activity for blood at 6 hr after injecting at 1.8*10e-6 (uMol/mouse).; type: functional; method in brief: as §1
B16 [7] = experiment: Binding of radioiodinated compound in B16 cells as a function of specific activity for melanoma after 1 hr injecting at 1.8*10e-6 (uMol/mouse).; type: functional; method in brief: as §1
B16 [8] = experiment: Binding of radioiodinated compound in B16 cells as a function of specific activity for melanoma at 1 hr after injecting at 1.5(umol/mouse).; type: functional; method in brief: as §1
B16 [9] = experiment: Binding of radioiodinated compound in B16 cells as a function of specific activity for melanoma at 1 hr after injecting at 1.5*10e-3 (uMol/mouse).; type: functional; method in brief: as §1
B16 [10] = experiment: Binding of radioiodinated compound in B16 cells as a function of specific activity for melanoma at 6 hr after injecting at 1.5(umol/mouse).; type: functional; method in brief: as §1
B16 [11] = experiment: Binding of radioiodinated compound in B16 cells as a function of specific activity for melanoma at 6 hr after injecting at 1.5*10e-3 (uMol/mouse).; type: functional; method in brief: as §1
B16 [12] = experiment: Binding of radioiodinated compound in B16 cells as a function of specific activity for melanoma at 6 hr after injecting at 1.8*10e-6 (uMol/mouse).; type: functional; method in brief: as §1
Mus musculus [13] = experiment: (§2) Amount of urinary radioactivity collected within 4 hr after iv injection into C57B1/6 mice was analyzed by RP-HPLC.; type: functional, Urine
Mus musculus [14] = experiment: Biodistribution was studied by injecting intravenously into C57B1/6 mice bearing subcutaneously transplanted B16 melanoma after 1 hr.; type: ADME, organism-based; settings: in vivo, iv
Mus musculus [15] = experiment: as §2; type: ADME, organism-based, Urine; settings: in vivo
[16] = The lipophilicity was measured in an octanol/water system at pH 7.4.; type: physicochemical
Method in brief: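 HPLC-purified no-carrier-added radioiodinated benzamide was added to 0.067 M phosphate buffer at pH 7.4 with an equal volume of 1-octanol. The mixture was vortexed to equilibrium, centrifuged and the phases separated. Each phase was γ-counted, with log P = log(cpm octanol/cpm buffer).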

Mus musculus [17] = experiment: Biodistribution was studied by injecting intravenously into C57B1/6 mice bearing subcutaneously transplanted B16 spleen after 1 hr.; type: ADME, organism-based; settings: in vivo, iv
Mus musculus [18] = experiment: Biodistribution was studied by injecting intravenously into C57B1/6 mice bearing subcutaneously transplanted B16 blood after 1 hr.; type: ADME, organism-based; settings: in vivo, iv
Mus musculus [19] = experiment: Biodistribution was studied by injecting intravenously into C57B1/6 mice bearing subcutaneously transplanted B16 heart after 6 hr.; type: ADME, organism-based; settings: in vivo, iv
Mus musculus [20] = experiment: Biodistribution was studied by injecting intravenously into C57B1/6 mice bearing subcutaneously transplanted B16 muscle after 1 hr.; type: ADME, organism-based, Muscle tissue; settings: in vivo, iv
Mus musculus [21] = experiment: Biodistribution was studied by injecting intravenously into C57B1/6 mice bearing subcutaneously transplanted B16 muscle after 6 hr.; type: ADME, organism-based, Muscle tissue; settings: in vivo, iv
Mus musculus [22] = experiment: Biodistribution was studied by injecting intravenously into C57B1/6 mice bearing subcutaneously transplanted B16 […] after 6 hr.; type: ADME, organism-based; settings: in vivo, iv
Mus musculus [23] = experiment: Biodistribution was studied by injecting intravenously into C57B1/6 mice bearing subcutaneously transplanted B16 kidney after 1 hr.; type: ADME, organism-based; settings: in vivo, iv
Mus musculus [24] = experiment: Biodistribution was studied by injecting intravenously into C57B1/6 mice bearing subcutaneously transplanted B16 kidney after 6 hr.; type: ADME, organism-based; settings: in vivo, iv
Mus musculus [25] = experiment: Biodistribution was studied by injecting intravenously into C57B1/6 mice bearing subcutaneously transplanted B16 liver after 1 hr.; type: ADME, organism-based; settings: in vivo, iv
Mus musculus [26] = experiment: Biodistribution was studied by injecting intravenously into C57B1/6 mice bearing subcutaneously transplanted B16 liver after 6 hr.; type: ADME, organism-based; settings: in vivo, iv
Mus musculus [27] = experiment: Biodistribution was studied by injecting intravenously into C57B1/6 mice bearing subcutaneously transplanted B16 lung after 1 hr.; type: ADME, organism-based; settings: in vivo, iv
Mus musculus [28] = experiment: Biodistribution was studied by injecting intravenously into C57B1/6 mice bearing subcutaneously transplanted B16 lung after 6 hr.; type: ADME, organism-based; settings: in vivo, iv
Mus musculus [29] = experiment: Biodistribution was studied by injecting intravenously into C57B1/6 mice bearing subcutaneously transplanted B16 melanoma after 6 hr.; type: ADME, organism-based; settings: in vivo, iv
Mus musculus [30] = experiment: Biodistribution was studied by injecting intravenously into C57B1/6 mice bearing subcutaneously transplanted B16 blood after 6 hr.; type: ADME, organism-based; settings: in vivo, iv
Mus musculus [31] = experiment: Biodistribution was studied by injecting intravenously into C57B1/6 mice bearing subcutaneously transplanted B16 brain after 1 hr.; type: ADME, organism-based; settings: in vivo, iv
Mus musculus [32] = experiment: Biodistribution was studied by injecting intravenously into C57B1/6 mice bearing subcutaneously transplanted B16 brain after 6 hr.; type: ADME, organism-based; settings: in vivo, iv
Mus musculus [33] = experiment: Biodistribution was studied by injecting intravenously into C57B1/6 mice bearing subcutaneously transplanted B16 heart after 1 hr.; type: ADME, organism-based; settings: in vivo, iv
Mus musculus [34] = experiment: Biodistribution was studied by injecting intravenously into C57B1/6 mice bearing subcutaneously transplanted B16 blood after 24 hr; type: ADME, organism-based; settings: in vivo, iv
Mus musculus [35] = experiment: Biodistribution was studied by injecting intravenously into C57B1/6 mice bearing subcutaneously transplanted B16 muscle after 24 hr.; type: ADME, organism-based, Muscle tissue; settings: in vivo, iv
Mus musculus [36] = experiment: Biodistribution was studied by injecting intravenously into C57B1/6 mice bearing subcutaneously transplanted B16 spleen after 24 hr.; type: ADME, organism-based; settings: in vivo, iv
Mus musculus [37] = experiment: Biodistribution was studied by injecting intravenously into C57B1/6 mice bearing subcutaneously transplanted B16 kidney after 24 hr.; type: ADME, organism-based; settings: in vivo, iv
Mus musculus [38] = experiment: Biodistribution was studied by injecting intravenously into C57B1/6 mice bearing subcutaneously transplanted B16 liver after 24 hr.; type: ADME, organism-based; settings: in vivo, iv
Mus musculus [39] = experiment: Biodistribution was studied by injecting intravenously into C57B1/6 mice bearing subcutaneously transplanted B16 lung after 24 hr.; type: ADME, organism-based; settings: in vivo, iv
Mus musculus [40] = experiment: Biodistribution was studied by injecting intravenously into C57B1/6 mice bearing subcutaneously transplanted B16 melanoma after 24 hr.; type: ADME, organism-based; settings: in vivo, iv
Mus musculus [41] = experiment: Biodistribution was studied by injecting intravenously into C57B1/6 mice bearing subcutaneously transplanted B16 brain after 24 hr.; type: ADME, organism-based; settings: in vivo, iv
Mus musculus [42] = experiment: Biodistribution was studied by injecting intravenously into C57B1/6 mice bearing subcutaneously transplanted B16 heart after 24 hr.; type: ADME, organism-based; settings: in vivo, iv

ID/g (Mus musculus [14]) [%]	ID (Mus musculus [15]) [%]	logD [16]	ID/g (Mus musculus [17]) [%]	ID/g (Mus musculus [18]) [%]	ID/g (Mus musculus [19]) [%]	ID/g (Mus musculus [20]) [%]	ID/g (Mus musculus [21]) [%]	ID/g (Mus musculus [22]) [%]	ID/g (Mus musculus [23]) [%]	ID/g (Mus musculus [24]) [%]	ID/g (Mus musculus [25]) [%]	ID/g (Mus musculus [26]) [%]	ID/g (Mus musculus [27]) [%]	ID/g (Mus musculus [28]) [%]	ID/g (Mus musculus [29]) [%]	ID/g (Mus musculus [30]) [%]	ID/g (Mus musculus [31]) [%]	ID/g (Mus musculus [32]) [%]	ID/g (Mus musculus [33]) [%]	SMILES	also measured
																				CCN(CC)CCNC(=O)c1ccc(I)cc1	ID/g (B16 [1]): 1.04%; ID/g (B16 [2]): 1.06%; ID/g (B16 [3]): 0.65%; ID/g (B16 [4]): 0.1%; ID/g (B16 [5]): 0.15%; ID/g (B16 [6]): 0.17%; ID/g (B16 [7]): 5.67%; ID/g (B16 [8]): 11.6%; ID/g (B16 [9]): 10%; ID/g (B16 [10]): 14.6%; ID/g (B16 [11]): 15.5%; ID/g (B16 [12]): 9.32%; ID (Mus musculus [13]): 66%
7.73	71	1.26	2.5	0.46	0.09	0.19	0.04	0.15	1.71	0.41	0.88	0.26	1.15	0.19	6.8	0.14	0.5	0.04	0.46	CCN(CC)CCNC(=O)c1cc(I)ccc1OC	
6.21		1.34	5.62	6.5	0.58	1.81	0.44	1.39	6.46	1.22	4.05	0.77	7.98	1.82	1.2	1.51	0.48	0.09	3.19	CCN(CC)CCNC(=O)c1ccc(NC(C)=O)c(I)c1	
16.61	34	1.81	5.06	2.32	0.94	0.94	0.43	1.84	4.53	2.08	11.32	9.61	3.16	2.07	16.48	1.86	0.64	0.15	1.91	CCN(CC)CCNC(=O)c1cc(Br)c(N)c(I)c1OC	ID/g (Mus musculus [34]): 0.19%; ID/g (Mus musculus [35]): 0.01%; ID/g (Mus musculus [36]): 0.38%; ID/g (Mus musculus [37]): 0.46%; ID/g (Mus musculus [38]): 4.54%; ID/g (Mus musculus [39]): 0.26%; ID/g (Mus musculus [40]): 8.02%; ID/g (Mus musculus [41]): 0.02%; ID/g (Mus musculus [42]): 0.13%
